Results: ChEMBL document CHEMBL1212693, “Dorsomorphin inhibits BMP signals required for embryogenesis and iron metabolism” (Nat Chem Biol, 2008)
Calls of active or inactive are those of the source.

Experiments:
Mus musculus [1] = organism: Mus musculus; test: Inhibition of BMPR1-mediated Smad-5 phosphorylation in BMP6-stimulated mouse BMPR2 deficient PASMC at 4 uM treated 30 mins before BMP6 challenge measured after 30 mins by immunoblot analysis
Mus musculus [2] = organism: Mus musculus; test: Inhibition of ALK3-mediated Smad-1 phosphorylation in BMPR2 deficient mouse PASMC at 10 uM by immunoblot analysis
Procedure, shortened: (§1)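 BMPR-II–deficient mouse PASMCs (RPMI, 10% FBS) transiently transfected with constitutively active ALK2, ALK3 or ALK6 cDNA, or plasmid-only control. Incubated with or without compound (10 µM). Extracts lysed in SDS buffer, run on SDS-PAGE and immunoblotted for phospho-SMAD1/5/8; quantitated by phosphorimager.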

Mus musculus [3] = test: Inhibition of iron-dextran conjugate-induced Smad-8 phosphorylation in C57BL/6 mouse at 23 ug/g, iv after 1 hr; assay type: functional, organism-based
Danio rerio [4] = organism: Danio rerio; test: Inhibition of BMPR1 in zebrafish assessed as penetrance of mild embryonic axis dorsalization at 10 uM treated at 2 to 4 hrs post-fertilization measured at 48 hrs; parameters: scale not given: the % may be the effect or the level left
Procedure, shortened: (§2)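 Compound added at the stated times and concentrations. Gross morphology scored visually at up to 48 h.p.f. for dorsalization of the embryonic axis.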

Danio rerio [5] = organism: Danio rerio; test: Inhibition of BMPR1 in zebrafish assessed as penetrance of mild embryonic axis dorsalization at 10 uM treated at 6 to 8 hrs post-fertilization measured at 48 hrs; parameters: scale not given: the % may be the effect or the level left; procedure, shortened: as §2
Danio rerio [6] = test: Inhibition of iron-dextran conjugate-induced Smad-8 phosphorylation in zebrafish at 23 ug/g, iv after 1 hr relative to control; assay type: functional
Mus musculus [7] = organism: Mus musculus; test: Inhibition of ALK6-mediated Id1 promoter activity in BMPR2 deficient mouse PASMC at 10 uM by immunoblot analysis
Procedure, shortened: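 BMPR-II–deficient mouse PASMCs at 50% confluence co-transfected with Id1 promoter firefly luciferase (BRE-Luc, 0.3 µg), caALK2, caALK3 or caALK6 (0.6 µg), and pRL-TK Renilla (0.2 µg). Compound (4–10 µM) or vehicle added 1 h after transfection. Activity read as firefly/Renilla ratio by dual luciferase assay; n = 3, mean ± s.d.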

Danio rerio [8] = organism: Danio rerio; test: Inhibition of BMPR1 in zebrafish assessed as severity of embryonic axis dorsalization at 7.5 uM treated at 3 hrs post-fertilization measured at 48 hrs; parameters: scale not given: the % may be the effect or the level left
Danio rerio [9] = organism: Danio rerio; test: Inhibition of BMPR1 in zebrafish assessed as penetrance of normal embryonic axis dorsalization at 10 uM treated continuously from 6 hrs post-fertilization measured at 48 hrs; parameters: scale not given: the % may be the effect or the level left
Danio rerio [10] = organism: Danio rerio; test: Inhibition of BMPR1 in zebrafish assessed as penetrance of normal embryonic axis dorsalization at 2 uM treated at 3 hrs post-fertilization measured at 48 hrs; parameters: scale not given: the % may be the effect or the level left
Danio rerio [11] = organism: Danio rerio; test: Inhibition of BMPR1 in zebrafish assessed as penetrance of moderate embryonic axis dorsalization at 2 uM treated at 3 hrs post-fertilization measured at 48 hrs; parameters: scale not given: the % may be the effect or the level left
Danio rerio [12] = organism: Danio rerio; test: Inhibition of BMPR1 in zebrafish assessed as penetrance of normal embryonic axis dorsalization at 10 uM treated at 2 to 4 hrs post-fertilization measured at 48 hrs; parameters: scale not given: the % may be the effect or the level left
Danio rerio [13] = test: Inhibition of iron-dextran conjugate-induced hepcidin mRNA expression in zebrafish at 23 ug/g, ip by qRT-PCR analysis; assay type: functional, organism-based
Procedure, shortened: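 Adult zebrafish under tricaine were injected intraperitoneally with 10 µl iron-dextran (100 mg ml−1) plus compound (23 µg g−1) or DMSO vehicle; controls received dextran. Livers were taken 3 h later and RNA was extracted with Trizol. Hepcidin mRNA was measured by qRT-PCR and normalised to liver fatty acid binding protein mRNA, with n = 4 per group.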

Danio rerio [14] = test: Inhibition of iron-dextran conjugate-induced Smad-5 phosphorylation in zebrafish at 23 ug/g, iv after 1 hr relative to control; assay type: functional
Mus musculus [15] = organism: Mus musculus; test: Inhibition of BMPR1-mediated Smad-5 phosphorylation in BMP2-stimulated mouse PASMC at 4 uM treated 30 mins before BMP2 challenge measured after 30 mins by immunoblot analysis
Procedure, shortened: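 Wild-type mouse PASMCs were kept in RPMI with 0.5% FCS for 24 h. They were preincubated with compound or vehicle for 30 min, then stimulated for 30 min with recombinant BMP2, BMP4, BMP6 or BMP7 at 10 ng ml−1. Lysates in SDS buffer were immunoblotted with anti-phospho-SMAD1/5/8. Total SMAD1 and α-tubulin served as loading controls, and bands were quantified by phosphorimager.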

Mus musculus [16] = organism: Mus musculus; test: Inhibition of BMPR1-mediated Smad-1 phosphorylation in BMP2-stimulated mouse BMPR2 deficient PASMC at 4 uM treated 30 mins before BMP2 challenge measured after 30 mins by immunoblot analysis
Procedure, shortened: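 PASMCs (wild-type or BMPR-II–deficient) were kept 24 h in RPMI with 0.5% FCS, preincubated 30 min with compound or vehicle, then stimulated 30 min with recombinant BMP (10 ng ml−1). Extracts in SDS-lysis buffer were immunoblotted for phospho-SMAD1/5/8, with total SMAD1 and α-tubulin as loading controls. Bands were quantitated by phosphorimager.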

Mus musculus [17] = organism: Mus musculus; test: (§3) Inhibition of BMPR1-mediated Smad-8 phosphorylation in BMP4-stimulated mouse PASMC treated 30 mins before BMP4 challenge measured after 30 mins by immunoblot analysis
Procedure, shortened: (§4)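 Mouse PASMCs were held 24 h in RPMI with 0.5% FCS. They were preincubated 30 min with test agent, noggin or vehicle, then exposed to recombinant BMP4 for 30 min. SDS lysates were immunoblotted for phospho-SMAD1/5/8 and bands quantified by phosphorimager. Dose-dependence was fitted as a Hill plot.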

[18] = as §3; procedure, shortened: as §4
Danio rerio [19] = organism: Danio rerio; test: Inhibition of BMPR1 in zebrafish assessed as severity of embryonic axis dorsalization at 10 uM treated at 2 to 8 hrs post-fertilization measured at 48 hrs; parameters: scale not given: the % may be the effect or the level left
Danio rerio [20] = organism: Danio rerio; test: Inhibition of BMPR1 in zebrafish assessed as severity of embryonic axis dorsalization at 10 uM treated continuously from 10 hrs post-fertilization measured at 48 hrs; parameters: scale not given: the % may be the effect or the level left
Mus musculus [21] = organism: Mus musculus; test: Inhibition of BMPR1-mediated Smad-5 phosphorylation in BMP4-stimulated mouse PASMC at 100 to 200 ng/ml treated 30 mins before BMP4 challenge measured after 30 mins by immunoblot analysis; procedure, shortened: as §4
Hep 3B2 = test: Inhibition of BMPR1-mediated hepcidin mRNA expression in IL6-stimulated human Hep3B cells at 10 uM treated 30 mins before IL6 challenge measured after 6 hrs by qRT-PCR analysis; assay type: cell-based
Procedure, shortened: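 Hep3B cells were incubated in α-MEM with 1% FCS for 6 h, with human IL-6 (100 ng ml−1) or without, together with compound or vehicle. After Trizol RNA extraction, hepcidin and Id1 mRNA were quantified by qRT-PCR. Values were normalised to 18S rRNA or β-actin mRNA, and measurements were in triplicate.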

Mus musculus [22] = organism: Mus musculus; test: Inhibition of ALK2-mediated Smad-5 phosphorylation in BMPR2 deficient mouse PASMC at 10 uM by immunoblot analysis; procedure, shortened: as §1
Danio rerio [23] = organism: Danio rerio; test: Inhibition of BMPR1 in zebrafish assessed as penetrance of normal embryonic axis dorsalization at 10 uM treated continuously from 10 hrs post-fertilization measured at 48 hrs; parameters: scale not given: the % may be the effect or the level left
Mus musculus [24] = organism: Mus musculus; test: Inhibition of BMPR1-mediated Smad-8 phosphorylation in BMP6-stimulated mouse BMPR2 deficient PASMC at 4 uM treated 30 mins before BMP6 measured after 30 mins by immunoblot analysis

c1cc(-c2cnn3cc(-c4ccc(OCCN5CCCCC5)cc4)cnc23)ccn1 [DORSOMORPHIN]
95%: Activity (Danio rerio [5])
active: inhibition (Mus musculus [1]) | inhibition (Mus musculus [2]) | inhibition (Mus musculus [3]) | inhibition (Mus musculus [7]) Dose-dependent effect | inhibition (Danio rerio [13]) | inhibition (Mus musculus [15]) | inhibition (Mus musculus [16]) | inhibition (Mus musculus [17]) Dose-dependent effect | inhibition (Mus musculus [21]) | inhibition (Hep 3B2) | inhibition (Mus musculus [22]) | inhibition (Mus musculus [24])
3: fold change (FC) (Danio rerio [6]) | fold change (FC) (Danio rerio [14])
10%: Activity (Danio rerio [4])
470 nM: IC50 [18]
100%: Activity (Danio rerio [8]) | Activity (Danio rerio [10]) | Activity (Danio rerio [19]) | Activity (Danio rerio [23])
0%: Activity (Danio rerio [9]) | Activity (Danio rerio [11]) | Activity (Danio rerio [12]) | Activity (Danio rerio [20])
